High-throughput results deposited in PubChem by Sanford-Burnham Center for Chemical Genomics.
This is a sample that favours compounds with a hit; in the whole collection about 3.1% have one here.
UBC13 inh: blocks human UBC13 polyubiquitin chain formation | P61088 | TR-FRET | inhibition, % at 20 µM | 330,000 compounds, 0.47% hits; in the data active = inhibition above about 45%, passing the limit was not always enough
Target sequence (P61088 whole entry, looked up): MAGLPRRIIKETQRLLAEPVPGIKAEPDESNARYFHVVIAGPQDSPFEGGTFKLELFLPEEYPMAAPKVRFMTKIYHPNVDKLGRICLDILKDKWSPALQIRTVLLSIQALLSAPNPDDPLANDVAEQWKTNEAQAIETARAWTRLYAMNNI
SENP7 inh: inhibitors of human SENP7 protease. 330,000 compounds, 1.5% hits. Q9BQF6. recombinant SENP7, Z-RLRGG-aminoluciferin luminescence, 40 min. inhibition, % at 5 µM;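 active = inhibition above about 50% at the single test dose, limit read from the data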;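 also: plate controls were DMSO with enzyme for no effect and no enzyme buffer wells for full effect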
SENP8 block-1: SENP8 (human) protease inhibition. recombinant SENP8, Nedd8 substrate fluorescence. inhibition, % at 20 µM. 360,000 compounds, 0.64% hits. AID 602440; in the data active = inhibition mostly above about 40%, no sharp cut-off; inactive = mostly below about 27%
Target sequence (Q96LD8 whole entry, looked up): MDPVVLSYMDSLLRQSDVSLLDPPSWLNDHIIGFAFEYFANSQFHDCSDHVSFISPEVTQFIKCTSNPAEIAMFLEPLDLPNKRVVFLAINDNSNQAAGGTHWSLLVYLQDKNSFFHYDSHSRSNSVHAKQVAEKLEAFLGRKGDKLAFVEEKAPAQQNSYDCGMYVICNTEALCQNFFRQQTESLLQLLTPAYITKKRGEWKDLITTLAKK
Apaf-1 inh: inhibitors of human Apaf-1 apoptosome; reconstituted apoptosome caspase-3 activity, DEVD-Rh110 fluorescence; inhibition, % at 20 µM; 330,000 compounds, 0.71% hits; AID 489030; active = inhibition of at least 40% at 20 µM;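 also: plate controls were DMSO wells for no effect and DEVD-CHO caspase inhibitor wells for full effect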
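Assay system – apoptosome proteins · Medium – Hepes buffer, pH 7.5 · Also added – cytochrome c with DEVD-Rh110 · Timing – 30 min compound preincubation, 50 min activation, room temperature · Detection – Rh110 fluorescence, excitation 480 nm, emission 540 nm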
SENP6 block: blocks the human protease SENP6 | inhibition, % at 10 µM | AID 2599 | Recombinant SENP6 catalytic domain, aminoluciferin luminescence | 330,000 compounds, 1.8% hits | Q9GZR1;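 active = inhibition above about 50% at the single tested dose, limit read from the data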;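 also: plate controls were DMSO wells with enzyme for no effect and DMSO wells lacking enzyme for full effect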
SENP8 block-2: SENP8 protease inhibition | purified SENP8, Z-RLRGG-aminoluciferin cleavage, luminescence | inhibition, % at 10 µM | 330,000 compounds, 1.2% hits | AID 2540; in the data active = inhibition above about 50%
SENP8 confirm: human SENP8 inhibition, confirmed; shares compounds with SENP7 inh; Recombinant SENP8, Z-RLRGG-aminoluciferin luminescence, 60 min; inhibition, % at 12.5 µM; 6,200 compounds, 40% hits;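 active = mean inhibition across replicates above about 50%, limit read from the data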
SENP6 confirm: confirmation of human SENP6 protease inhibitors | shares compounds with SENP7 inh | recombinant SENP6, Z-RLRGG-aminoluciferin luminescence | inhibition, % at 12.5 µM | 6,200 compounds, 58% hits | AID 488915
SENP7 confirm: confirmation of human SENP7 protease inhibitors; shares compounds with SENP7 inh; recombinant SENP7, Z-RLRGG-aminoluciferin luminescence, 40 min; inhibition, % at 12.5 µM; 6,200 compounds, 69% hits
Casp3 select: caspase-3 inhibition (SENP selectivity assay) | shares compounds with SENP7 inh | purified caspase-3, Z-DEVD-aminoluciferin luminescence, 60 min | inhibition, % at 12.5 µM | 6,200 compounds, 60% hits | AID 488918;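 active = mean inhibition above about 50%, limit read from the data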;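 also: plate controls were enzyme with DMSO for no effect and wells without caspase-3 for full effect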
Target sequence (P42574 28-227 limits assumed): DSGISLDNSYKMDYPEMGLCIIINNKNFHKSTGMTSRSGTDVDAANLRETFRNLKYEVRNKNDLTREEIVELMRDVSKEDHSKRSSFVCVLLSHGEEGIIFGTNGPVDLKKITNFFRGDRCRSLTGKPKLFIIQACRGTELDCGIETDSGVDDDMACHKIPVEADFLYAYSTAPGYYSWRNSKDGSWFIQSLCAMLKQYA
SENP luc ctr: counter-screen for SENP inhibitors: luminescence interference. shares compounds with SENP7 inh. Pre-incubated SENP8/Z-RLRGG-aminoluciferin, luciferase luminescence interference. inhibition, % at 12.5 µM. 6,200 compounds, 39% hits;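 active = mean inhibition above about 50% when retested at one dose, limit read from the data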;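 also: plate controls were DMSO wells with completed reaction for no effect and substrate without enzyme for full effect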
* hit, by the source's call; i = inactive; / = no result shown.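 The calls were made as follows, unless noted: active = mean inhibition above about 50% in the one-dose retest (limit read from the data); inactive = the rest.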

SMILES | UBC13 inh | SENP7 inh | SENP8 block-1 | Apaf-1 inh | SENP6 block | SENP8 block-2 | SENP8 confirm | SENP6 confirm | SENP7 confirm | Casp3 select | SENP luc ctr
O=C(NNC(=O)c1ccccc1O)c1ccc(Cl)cc1 | 2.0 | -11.5 | 13.3 | 0.0 | -1.1 | -15.8 | / | / | / | / | /
O=C(CSc1ccccn1)c1ccc2c(c1)OCO2 | -13.1 | 73.3* | 12.5 | 9.6 | 83.6* | 54.3* | 41.0 | 70.1* | 92.0* | 84.3* | 74.7*
O=C(O)COc1ccccc1/C=N/NC(=O)CSc1nc2ccccc2n1Cc1ccccc1 | -2.9 | 9.1 | 13.9 | -8.9 | -1.2 | -3.1 | / | / | / | / | /
Cc1ccc(C2CC(=O)N3CN(Cc4ccco4)CSC3=C2C#N)cc1 (stereo not drawn) | -27.9 | 5.8 | -0.5 | 22.5 | 11.6 | -1.6 | / | / | / | / | /
COc1ccc(C2/C(=C(/O)c3ccc(Br)cc3)C(=O)C(=O)N2C)cc1OC (stereo not drawn) | -10.3 | 58.0* | 12.2 | -0.9 | 6.5 | -4.8 | 4.5 | 5.3 | 0.4 | -0.2 | 1.3
O=C1/C(=C\c2ccco2)SC(=S)N1c1ccc(O)cc1 | 0.9 | 7.2 | 13.0 | 12.4 | -4.7 | 29.0 | / | / | / | / | /
CCOc1ccc(C(=O)Nc2ccccc2C(=O)O)cc1 | -5.4 | 15.7 | 8.4 | 3.8 | 60.7* | 30.7 | 76.7* | 72.2* | 93.5* | 85.2* | 78.5*
O=C(N/N=C/c1cc2c(cc1Cl)OCO2)c1ccccn1 | -6.2 | 2.1 | -257.9 | -13.3 | 65.8* | 46.5 | 0.0 | -5.7 | 1.6 | 51.9* | 9.0
FC(F)(F)c1ccccc1-c1ccc2nncn2c1 | / | / | -42.5 | / | / | / | / | / | / | / | /
CCc1nc2c(OCC(=O)c3ccc(Cl)cc3Cl)cccn2c1N(C=O)Cc1ccccc1 | / | / | -59.8 | / | / | / | / | / | / | / | /
COc1ccc(OC)c(N/C=C/C(=O)c2ccc(OC)c(OC)c2)c1 | -8.0 | -1.9 | -197.9 | 12.7 | 11.5 | -5.4 | / | / | / | / | /
COc1nc(C)ccc1-c1noc(-c2cccs2)n1 | 1.3 | 70.0* | -14.8 | -16.2 | 62.4* | 49.3 | 2.7 | 48.0 | 83.8* | 41.3 | 14.2
COc1cc(-c2nnc(-c3cccs3)o2)cc(OC)c1OC | 3.5 | -3.9 | -480.8 | 6.2 | -0.7 | -5.8 | / | / | / | / | /
O=S(=O)(Nc1ccc(-c2nc3cccnc3s2)cc1)c1cccs1 | 1.8 | 29.3 | -393.4 | -4.7 | 64.9* | 22.5 | 21.4 | 13.7 | 18.7 | 31.1 | 6.4
Cc1ccc(C)n1-c1ccc(N2CCOCC2)c([N+](=O)[O-])c1 | -8.5 | 4.0 | 16.0 | -12.2 | -15.6 | -0.6 | / | / | / | / | /
Cc1nn2cc(-c3ncc(C(F)(F)F)cc3Cl)cnc2c1Br | 2.4 | 90.2* | -13.2 | -1.1 | 83.0* | 75.9* | 60.9* | 59.8* | 27.9 | 40.5 | 20.4
CCOC(=O)[C@]12CCC=C1N(Cc1ccc(Cl)cc1Cl)C(=O)[C@H](CC(=O)N1CCOCC1)C2 | / | / | 10.8 | / | / | / | / | / | / | / | /
Cc1ccccc1-c1noc(-c2cccs2)n1 | -4.0 | 84.5* | 26.6 | 13.7 | 85.5* | 77.6* | 38.4 | 83.5* | 94.2* | 60.6* | 32.8
O=C(O)c1ccc(-c2nnc(-c3cccc(Br)c3)o2)cc1 | -3.3 | -6.1 | 6.7 | 4.8 | 92.9* | -7.9 | 88.9* | 89.9* | 92.8* | 97.8* | 19.3
Cc1onc(-c2ccccc2)c1C(=O)Nc1nc2c(s1)CCCC2 | 5.2 | -1.2 | -13.3 | 12.9 | -14.1 | -8.9 | / | / | / | / | /
COc1cccc2sc3ccc(NCCC4CCCN4C)cc3c(=O)c12 (stereo not drawn) | -32.1 | 11.7 | 8.8 | 23.9 | -7.8 | -21.0 | / | / | / | / | /
O=C(Nc1ncccc1O)c1ccc(OCC2CCCO2)cc1 (stereo not drawn) | -3.0 | 50.8* | -2.0 | 7.2 | 44.8 | 21.4 | 43.7 | 42.0 | 76.7* | 82.3* | 48.9
CC(C)(C)n1nnnc1C(c1ccccc1)N1CCN(C(=O)c2ccco2)CC1 (stereo not drawn) | / | / | 18.1 | / | / | / | / | / | / | / | /
CC(C)OCCCNC(=O)c1cc2c(s1)CS(=O)(=O)C2 | -2.7 | 97.8* | 8.5 | -10.9 | 4.5 | -0.3 | 6.7 | 8.3 | 5.0 | 1.1 | 0.8
COCCCNC(=O)c1csc([C@@H]2O[C@H](CO)[C@H](O)[C@H](O)[C@H]2O)n1 | / | / | 7.1 | / | / | / | / | / | / | / | /
SMILES | UBC13 inh | SENP7 inh | SENP8 block-1 | Apaf-1 inh | SENP6 block | SENP8 block-2 | SENP8 confirm | SENP6 confirm | SENP7 confirm | Casp3 select | SENP luc ctr
C(=N\Nc1nc2ccccc2s1)/c1cccs1 | -5.7 | 92.8* | -43.8 | 12.6 | 95.2* | 89.3* | 36.8 | 87.5* | 99.7* | 71.3* | 81.5*
CC(/C=N/Nc1nnc2c(n1)[nH]c1ccccc12)=C\c1ccco1 | -18.5 | 82.8* | 10.9 | 0.2 | 6.5 | -2.6 | 3.4 | -1.4 | -3.3 | -1.2 | -1.7
COc1ncc(-c2ccc(N3C(c4ccsc4)=Cc4ccccc4C3CC(C)=O)cc2)cn1 (stereo not drawn) | / | / | -395.9 | / | / | / | / | / | / | / | /
CCCn1c(SCC(=O)Nc2cccc(C(=O)OC)c2)nnc1-c1cccnc1 | 8.9 | -0.2 | 30.2 | -7.2 | 2.9 | -1.3 | / | / | / | / | /
COC(=O)c1c(NC(=O)c2cccs2)sc2c1CCC(C)C2 (stereo not drawn) | -2.9 | -4.5 | -395.7 | 11.0 | -3.7 | -6.8 | / | / | / | / | /
Cc1ccc(S(=O)(=O)NC(=O)C2(C)CCN2C(=O)CC2CCCCC2)nc1 (stereo not drawn) | / | / | 11.5 | / | / | / | / | / | / | / | /
CCOC(=O)Nc1cccc(NC(=O)c2cc(OC)cc(OC)c2)c1 | -0.4 | 71.1* | 1.1 | 3.2 | 63.7* | 41.8 | 74.0* | 70.0* | 88.1* | 75.8* | 74.5*
CC(C)c1ccc(CC(=O)N2CCC2(C)C(=O)NS(=O)(=O)c2cccc(C#N)c2)cc1 (stereo not drawn) | / | / | 17.2 | / | / | / | / | / | / | / | /
O=C(N/N=C/c1cc2c(cc1[N+](=O)[O-])OCO2)c1ccccn1 | -11.8 | 0.8 | -21.8 | 3.4 | 9.3 | -3.9 | / | / | / | / | /
CC(C)c1ccc(-c2nc3ccccc3s2)cc1 | -8.4 | 99.6* | -7.2 | -7.0 | 97.6* | 97.6* | 97.6* | 99.5* | 101.5* | 97.4* | 96.8*
COc1ccc(-c2nnc(-c3cccs3)o2)cc1OC | 13.0 | 68.3* | -317.9 | -3.0 | 62.8* | 44.5 | 58.3* | 56.5* | 85.5* | 81.4* | 20.4
O=C(O)c1ccc(N=c2oc3cc(O)ccc3cc2C(=O)NCc2ccccc2)cc1 | -13.4 | -6.8 | -261.7 | 13.8 | -3.7 | -0.1 | / | / | / | / | /
O=C(Nc1cccc(Cl)c1)c1csc([C@@H]2O[C@H](CO)[C@H](O)[C@H](O)[C@H]2O)n1 | / | / | 9.9 | / | / | / | / | / | / | / | /
CCc1ccn2cc(-c3cc(-c4ccccc4)no3)nc2c1 | 1.7 | 96.5* | -355.4 | 6.3 | 93.0* | 89.7* | 43.4 | 92.6* | 76.6* | 61.7* | 6.8
NC(=O)CCn1c(C(=O)c2cccc([N+](=O)[O-])c2)c2ccccc2[n+]1[O-] | 5.5 | 0.5 | 12.4 | -3.6 | 1.0 | 7.1 | / | / | / | / | /
